In ChEMBL document CHEMBL4049426, “Identification of the Clinical Candidate (R)-(1-(4-Fluorophenyl)-6-((1-methyl-1H-pyrazol-4-yl)sulfonyl)-4,4a,5,6,7,8-hexahydro-1H-pyrazolo[3,4-g]isoquinolin-4a-yl)(4-(trifluoromethyl)pyridin-2-yl)methanone (CORT125134): A Selective Glucocorticoid Receptor (GR) Antagonist” (J Med Chem, 2017):
The source made the active and inactive calls. The calls are words filed in the database; no cut-off is given here.

Assays:
[1] = Oral bioavailability in Sprague-Dawley CD-1 rat plasma at 5 mg/kg administered through gavage measured up to 24 hrs by LC/MS analysis; assay type: ADME, organism-based
How it was run: (§1)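 Jugular-catheterized male Sprague Dawley CD-1 rats (220-250g). Oral arm: five rats, 5mg/kg gavage, 1mg/mL in DMSO:0.5% methylcellulose 10:90, 5mL/kg, sampled pre-dose and 0.25-24 h. i.v. arm: three rats, 1mg/kg, 0.5mg/mL in DMSO:PEG400:propylene glycol 10:45:45, sampled pre-dose and 0.08-24 h. Plasma by LC/MS.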

[2] = Cmax in Sprague-Dawley CD-1 rat plasma at 5 mg/kg, po administered through gavage measured up to 24 hrs by LC/MS analysis; assay type: ADME, organism-based; set-up: dose 5 mg/kg, route oral; how it was run: as §1
[3] = Oral bioavailability in monkey plasma at 20 mg/kg measured up to 24 hrs by LC/MS analysis; assay type: ADME, organism-based, Macaca mulatta; details: rhesus monkey
How it was run: (§2)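 Monkey i.v./p.o. study: oral 20mg/kg in 10% DMSO, 0.1% Tween 80, 0.5% hydroxypropylmethylcellulose in water; i.v. dose 1mg/kg.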

Glucocorticoid receptor = target: T1, Glucocorticoid receptor (Homo sapiens, UniProt P04150); test: Antagonist activity at glucocorticoid receptor in human HepG2 cells assessed as inhibition of dexamethasone-induced tyrosine amino transferase activity preincubated for 30 mins followed by dexamethasone addition measured after 20 hrs; assay type: cell-based
T1 sequence (P04150 whole entry): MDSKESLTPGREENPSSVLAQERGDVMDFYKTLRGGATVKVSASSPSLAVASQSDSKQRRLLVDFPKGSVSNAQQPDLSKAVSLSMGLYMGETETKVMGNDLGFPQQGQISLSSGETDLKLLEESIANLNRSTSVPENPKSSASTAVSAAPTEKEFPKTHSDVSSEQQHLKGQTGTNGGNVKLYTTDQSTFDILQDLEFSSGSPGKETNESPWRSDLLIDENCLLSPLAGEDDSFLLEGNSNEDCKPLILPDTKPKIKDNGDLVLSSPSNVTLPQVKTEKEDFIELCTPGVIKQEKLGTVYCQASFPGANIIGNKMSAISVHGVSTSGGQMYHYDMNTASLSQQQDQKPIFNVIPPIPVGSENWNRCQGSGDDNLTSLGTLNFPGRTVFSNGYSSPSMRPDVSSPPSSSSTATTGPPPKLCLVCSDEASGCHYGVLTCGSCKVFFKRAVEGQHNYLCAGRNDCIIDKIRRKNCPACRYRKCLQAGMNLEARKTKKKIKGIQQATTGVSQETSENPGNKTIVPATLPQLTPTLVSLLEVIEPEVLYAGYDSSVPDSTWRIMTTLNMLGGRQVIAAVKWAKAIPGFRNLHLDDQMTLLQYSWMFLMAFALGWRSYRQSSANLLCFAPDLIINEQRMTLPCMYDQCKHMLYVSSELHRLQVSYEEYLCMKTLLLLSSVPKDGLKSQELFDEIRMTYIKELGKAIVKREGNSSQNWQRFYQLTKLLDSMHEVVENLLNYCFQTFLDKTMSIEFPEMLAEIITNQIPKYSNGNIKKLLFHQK

[4] = Cmax in monkey plasma at 20 mg/kg, po measured up to 24 hrs by LC/MS analysis; assay type: ADME, organism-based, Macaca mulatta; set-up: dose 20 mg/kg, route oral; details: rhesus monkey; how it was run: as §2
[5] = AUC in Sprague-Dawley CD-1 rat plasma at 3 mg/kg, po administered as cassette dose via gavage measured up to 24 hrs by LC/MS analysis; assay type: ADME, organism-based; set-up: time < 24 hr, dose 3 mg/kg, route oral
How it was run: (§3)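 Three male Sprague Dawley CD-1 rats (220-250g) with jugular vein catheters; three test compounds plus a reference dosed together by oral gavage, 3mg/kg each, in DMSO:0.5% methylcellulose 10:90 (0.6mg/mL per compound), 5mL/kg. Plasma sampled pre-dose and at 0.25, 0.5, 1, 2, 4, 6, 8, 24 h; LC/MS.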

[6] = Cmax in Sprague-Dawley CD-1 rat plasma at 3 mg/kg, po administered as cassette dose via gavage measured up to 24 hrs by LC/MS analysis; assay type: ADME, organism-based; set-up: dose 3 mg/kg, route oral; how it was run: as §3
[7] = AUC in Sprague-Dawley CD-1 rat plasma at 5 mg/kg, po administered through gavage measured up to 24 hrs by LC/MS analysis; assay type: ADME, organism-based; set-up: dose 5 mg/kg, time < 24 hr, route oral; how it was run: as §1
[8] = AUC in monkey plasma at 20 mg/kg, po measured up to 24 hrs by LC/MS analysis; assay type: ADME, organism-based, Macaca mulatta; set-up: dose 20 mg/kg, time < 24 hr, route oral; details: rhesus monkey; how it was run: as §2
Rattus norvegicus [9] = test: (§4) In vivo antagonist activity at glucocorticoid receptor in Sprague-Dawley rat cortisone model of exogenous Cushing's syndrome assessed as inhibition of plasma insulin levels at 30 mg/kg, po bid via gavage for 6 days pretreated for 12 hrs followed by cortisone 21-acetate treatment measured 24 hrs after last cortisone 21-acetate treatment; assay type: functional, organism-based
How it was run: (§5)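 Male Sprague Dawley rats (200-250g), 3-day vehicle baseline, groups of eight. Compound as suspension in DMSO:Tween 80:0.5% HPMC 10:0.1:89.9, oral gavage twice daily for 6 days; cortisone 21-acetate 30mg/kg s.c. daily in 1% methylcellulose. Tail-vein blood 24 h after last cortisone (12 h after last compound); glucose by clinical reagent, insulin by ultrasensitive rat ELISA.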

Rattus norvegicus [10] = test: as §4, with “rat” for “rat cortisone model of exogenous Cushing's syndrome”, “reduction in cortisone-induced” for “inhibition of”, “glucose” for “insulin”; assay type: functional, organism-based; how it was run: as §5

Row | bioavailability [1] | Cmax [2] | bioavailability [3] | Ki (Glucocorticoid receptor) | Cmax [4] | AUC at 24 h [5] | Cmax [6] | AUC at 24 h [7] | AUC at 24 h [8] | SMILES | inhibition (Rattus norvegicus [9]) | inhibition (Rattus norvegicus [10])
1 | 62% | 528 ng/mL | 1% | 11 nM | 16 ng/mL | 967 ng·h/mL | 239 ng/mL | 1560 ng·h/mL | 217 ng·h/mL | Cn1nccc1S(=O)(=O)N1CCC2=Cc3c(cnn3-c3ccc(F)cc3)C[C@]2(C(=O)c2cc(C(F)(F)F)ccn2)C1 |  | 
2 |  |  |  |  |  |  |  |  |  | CC#C[C@]1(O)CC[C@H]2[C@@H]3CCC4=CC(=O)CCC4=C3[C@@H](c3ccc(N(C)C)cc3)C[C@@]21C | Active | Active
